Laboratory results as given in ChEMBL document CHEMBL3763126, “Development of sigma-1 (σ1) receptor fluorescent ligands as versatile tools to study σ1 receptors” (Eur J Med Chem, 2016).

Legend:
[1] = molecular target: T1, Sigma non-opioid intracellular receptor 1 (Homo sapiens, UniProt Q99720); assay: Displacement of 5-(Dimethylamino)-2-{6-[(5-(4-(4-methylpiperidin-1-yl)butyl)naphthalen-2-yl)oxy]hexyl}isoindole-1,3-dione from sigma 1 receptor (unknown origin) expressed in MCF7 cells after 75 mins by flow cytometry
T1 sequence (Q99720 whole entry): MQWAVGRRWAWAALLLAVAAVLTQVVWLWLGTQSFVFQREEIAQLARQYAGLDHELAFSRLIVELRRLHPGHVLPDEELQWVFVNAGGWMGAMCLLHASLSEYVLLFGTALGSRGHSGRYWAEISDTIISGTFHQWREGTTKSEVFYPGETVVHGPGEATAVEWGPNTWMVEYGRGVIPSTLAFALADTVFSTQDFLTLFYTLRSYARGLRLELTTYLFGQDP

[2] = Displacement of [3H]-DTG from sigma 2 receptor in Wistar hannover rat liver membrane after 120 mins; format: cell membranes
Outline: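 Six to nine concentrations of test drug, two or three experiments in duplicate; IC50 for inhibition of specific binding, Ki from nonlinear curve fitting.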

[3] = molecular target: T1, Sigma non-opioid intracellular receptor 1; assay: Displacement of 5-(Dimethylamino)-2-(6-((5-(4-(4-methylpiperidin-1-yl)butyl)-5,6,7,8-tetrahydronaphthalen-2-yl)oxy)hexyl)isoindoline-1,3-dione from sigma 1 receptor (unknown origin) expressed in MCF7 after 75 mins by flow cytometry
[4] = molecular target: Sigma non-opioid intracellular receptor 1 (Cavia porcellus, UniProt Q60492); assay: Displacement of [3H]-pentazocine from sigma 1 receptor in guinea pig brain membrane after 120 mins; format: cell membranes
Sigma non-opioid intracellular receptor 1 (Cavia porcellus, UniProt Q60492), sequence (Q60492 whole entry): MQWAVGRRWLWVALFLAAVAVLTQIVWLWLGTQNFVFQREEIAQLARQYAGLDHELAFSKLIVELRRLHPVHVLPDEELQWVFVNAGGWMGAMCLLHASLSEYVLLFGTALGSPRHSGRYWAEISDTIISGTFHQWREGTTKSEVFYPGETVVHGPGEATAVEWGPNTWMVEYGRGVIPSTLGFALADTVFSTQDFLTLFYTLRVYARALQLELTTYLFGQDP
Outline: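 IC50 from six to nine drug concentrations, two or three experiments with duplicate samples; Ki obtained by nonlinear curve fitting.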

With `COc1ccc2c(CCCCN3CCC(C)CC3)cccc2c1` the IC50 [1] was 10.6 nM, the Ki [2] was 17.9 nM and the IC50 [3] was 15.5 nM.

Work on `COc1ccc2c(c1)CCCC2CCCCN1CCC(C)CC1` (stereo not drawn) yielded an IC50 [1] of 12.1 nM, a Ki [4] of 1.01 nM and a Ki [2] of 48.7 nM. The IC50 [3] was 11.3 nM.

Molecule `COc1cc2c(cc1OC)CN(CCCN1CCc3c(OC)cccc3C1=O)CC2` has a Ki [2] of 4.24 nM.

With `CC1CCN(CCCCc2cccc3cc(OCCCCCCN4C(=O)c5ccc(N(C)C)cc5C4=O)ccc23)CC1` the Ki [4] was 5.2 nM and the Ki [2] was 45.6 nM.

In the case of `CC1CCN(CCCCC2CCCc3cc(OCCCCCCN4C(=O)c5ccc(N(C)C)cc5C4=O)ccc32)CC1` (stereo not drawn), the Ki [4] is reported as 3.61 nM and the Ki [2] is reported as 48.3 nM.

Molecule `COc1cccc2c1CCCC2CCC(=O)N1CCN(C2CCCCC2)CC1` (stereo not drawn) has a Ki [2] of 179 nM.
